# Activity calls are given as the source filed them. No cut-off for these calls is given here.
# What was measured:
# [1] = Lipophilicity, log P of the compound; assay type: physicochemical; conditions: octanol/water
# [2] = system: Rattus norvegicus; assay: Antiinsomnic activity in Sprague-Dawley rat assessed as decrease in active wake duration at 30 mg/kg/day, po measured with 3 to 4 hrs post last dose; assay type: functional, organism-based
# Procedure, shortened: (§1)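 Telemetry-implanted rats with ECoG and EMG electrodes placed under isoflurane, recovered at least two weeks, 12 h light:dark cycle. 30 mg/kg free base suspended in 20% aqueous TPGS given by oral gavage 5 h into the active phase. Crossover design with four rats, one week on drug and one on vehicle. Automated staging in 30 min bins, averaged over seven nights, mixed ANOVA.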
# [3] = system: Rattus norvegicus; assay: Antiinsomnic activity in Sprague-Dawley rat assessed as increase in rapid-eye movement at 30 mg/kg/day, po measured with 3 to 4 hrs post last dose; assay type: functional, organism-based; procedure, shortened: as §1
# [4] = system: Rattus norvegicus; assay: Antiinsomnic activity in Sprague-Dawley rat assessed as increase in delta sleep duration at 30 mg/kg/day, po measured with 3 to 4 hrs post last dose; assay type: functional, organism-based; procedure, shortened: as §1
# [5] = system: Rattus norvegicus; assay: Antiinsomnic activity in Sprague-Dawley rat assessed as decrease in light sleep duration at 30 mg/kg/day, po measured with 3 to 4 hrs post last dose; assay type: functional, organism-based; procedure, shortened: as §1
# [6] = Cmax in Sprague-Dawley rat CSF at 30 mg/kg/day, po; assay type: ADME, organism-based, Cerebrospinal fluid; set-up: dose 30 mg/kg/day, route oral
# [7] = Drug level in Sprague-Dawley rat CSF at 30 mg/kg/day, po; assay type: ADME, organism-based, Cerebrospinal fluid; set-up: route oral; conditions: in vivo, read-out: Drug uptake
# [8] = system: Rattus norvegicus; assay: In vivo occupancy of human OX2R ubiquitously overexpressed in iv dosed transgenic rat after 30 mins; assay type: functional
# Procedure, shortened: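 Transgenic human OX2R rats were infused IV over 30 min at 0.1-2.0 mg/kg in 25% hydroxypropyl-β-cyclodextrin, then sacrificed. Brain homogenate at 10 mg tissue/mL was incubated with 200 pM radioligand at room temperature and filtered at 2-15 min. Nonspecific binding was set with 1 μM unlabeled DORA. Occupancy = (1 - slope_drug/slope_vehicle) × 100; Occ90 came from nonlinear fit.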
# [9] = Drug level in human OX2R overexpressing transgenic rat plasma at 1.34 mg/kg, iv after 30 mins; assay type: ADME, organism-based; set-up: dose 1.34 mg/kg, route intravenous; conditions: read-out: Drug uptake
# Procedure, shortened: (§2)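 Transgenic rats expressing human OX2R received a 30 min IV infusion, 0.1-2.0 mg/kg, in 25% hydroxypropyl-β-cyclodextrin. They were then sacrificed, and brain, plasma and CSF were frozen. Drug levels were measured by LCMS.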
# [10] = Drug level in human OX2R overexpressing transgenic rat brain at 1.34 mg/kg, iv after 30 mins; assay type: ADME, organism-based; set-up: dose 1.34 mg/kg, route intravenous; conditions: read-out: Drug uptake; procedure, shortened: as §2
# [11] = Drug level in human OX2R overexpressing transgenic rat CSF at 1.34 mg/kg, iv after 30 mins; assay type: ADME, organism-based, Cerebrospinal fluid; set-up: dose 1.34 mg/kg, route intravenous; conditions: read-out: Drug uptake; procedure, shortened: as §2
# [12] = system: Rattus norvegicus; assay: In vivo occupancy of human OX2R ubiquitously overexpressed in transgenic rat at 30 mg/kg/day, iv after 30 mins; assay type: functional
# [13] = Thermal stability of the compound; assay type: physicochemical
# [14] = Chemical stability in pH-dependent solution; assay type: physicochemical
# [15] = Aqueous solubility of the compound; assay type: physicochemical; conditions: buffer
# [16] = Genotoxicity in Salmonella Typhimurium by Ames test; assay type: toxicity; conditions: salmonella enterica subsp. enterica serovar typhimurium
# [17] = organism: Canis familiaris; assay: Cardiotoxicity in dog; assay type: toxicity, organism-based, Canis lupus familiaris; conditions: in vivo
# [18] = Plasma protein binding in rat; assay type: ADME, cell-free; conditions: read-out: PPB
# [19] = Plasma protein binding in human; assay type: ADME, cell-free; conditions: read-out: PPB
# [20] = system: Rattus norvegicus; assay: Clearance in rat at 2 mg/kg, iv; assay type: ADME, organism-based; set-up: dose 2 mg/kg, route intravenous; conditions: in vivo
# Procedure, shortened: (§3)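 IV PK in DMSO vehicle: rat at 2 mg/kg, dog at 0.5 mg/kg. Clearance, Vd_ss and terminal half-life were derived from plasma levels.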
# [21] = Volume of distribution at steady state in rat at 2 mg/kg, iv; assay type: ADME, organism-based; set-up: dose 2 mg/kg, route intravenous; conditions: in vivo, read-out: Vdss; procedure, shortened: as §3
# [22] = Terminal half life in rat at 2 mg/kg, iv; assay type: ADME, organism-based; set-up: dose 2 mg/kg, route intravenous; conditions: in vivo, read-out: beta t1/2 (converted); procedure, shortened: as §3
# [23] = Clearance in dog at 0.5 mg/kg, iv; assay type: ADME, organism-based, Canis lupus familiaris; set-up: dose 0.5 mg/kg, route intravenous; conditions: in vivo
# Procedure, shortened: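 Dogs received an IV dose with DMSO as vehicle (n = 3). Clearance was derived from plasma pharmacokinetics.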
# [24] = Volume of distribution at steady state in dog at 0.5 mg/kg, iv; assay type: ADME, organism-based, Canis lupus familiaris; set-up: dose 0.5 mg/kg, route intravenous; conditions: in vivo, read-out: Vdss; procedure, shortened: as §3
# [25] = Terminal half life in dog at 0.5 mg/kg, iv; assay type: ADME, organism-based, Canis lupus familiaris; set-up: dose 0.5 mg/kg, route intravenous; conditions: in vivo, read-out: beta t1/2 (converted); procedure, shortened: as §3
# [26] = AUC in dog at 3 mg/kg, po; assay type: ADME, organism-based, Canis lupus familiaris; set-up: dose 3 mg/kg, route oral; conditions: plasma
# [27] = Cmax in dog at 3 mg/kg, po; assay type: ADME, organism-based, Canis lupus familiaris; set-up: dose 3 mg/kg, route oral; conditions: in vivo
# [28] = Oral bioavailability in dog at 3 mg/kg; assay type: ADME, organism-based, Canis lupus familiaris; conditions: in vivo
# [29] = Tmax in dog at 3 mg/kg, po; assay type: ADME, organism-based, Canis lupus familiaris; set-up: dose 3 mg/kg, route oral; conditions: in vivo
# [30] = AUC in rat at 10 mg/kg, po; assay type: ADME, organism-based; set-up: dose 10 mg/kg, route oral; conditions: plasma
# [31] = Cmax in rat at 10 mg/kg, po; assay type: ADME, organism-based; set-up: dose 10 mg/kg, route oral; conditions: in vivo
# [32] = Tmax in rat at 10 mg/kg, po; assay type: ADME, organism-based; set-up: dose 10 mg/kg, route oral; conditions: in vivo
# [33] = Oral bioavailability in rat at 10 mg/kg; assay type: ADME, organism-based; conditions: in vivo
compound,measurement,setting,value
Cc1ccc(-n2nccn2)c(C(=O)N2CCN(c3nc4cc(Cl)ccc4o3)CC[C@H]2C)c1 [SUVOREXANT],logP,[1],3.6
same,Activity,[2],Active
same,Activity,[3],Active
same,Activity,[4],Active
same,Activity,[5],Active
same,Cmax,[6],2.1 µM
same,concentration,[7],0.021 µM
same,Activity,[8],1.34 mg/kg
same,concentration at 0.5 h,[9],1.07 µM
same,concentration at 0.5 h,[10],1.18 µM
same,concentration at 0.5 h,[11],0.013 µM
same,Activity,[12],>90%
same,Stability,[13],Stable
same,Stability,[14],Stable
same,solubility,[15],Soluble
same,Activity,[16],Non-toxic
same,Activity,[17],Non-toxic
same,fraction unbound,[18],0.01
same,fraction unbound,[19],0.01
same,clearance,[20],2.64 L/h/kg
same,Vd,[21],2.6 L/kg
same,half-life,[22],36 min
same,clearance,[23],0.24 L/h/kg
same,Vd,[24],0.8 L/kg
same,half-life,[25],198 min
same,AUC,[26],16.9 µM·h
same,Cmax,[27],3.2 µM
same,bioavailability,[28],56%
same,Tmax,[29],30 min
same,AUC,[30],1.7 µM·h
same,Cmax,[31],0.48 µM
same,Tmax,[32],30 min
same,bioavailability,[33],19%

# — ChEMBL document CHEMBL1155457, “Discovery of the dual orexin receptor antagonist [(7R)-4-(5-chloro-1,3-benzoxazol-2-yl)-7-methyl-1,4-diazepan-1-yl][5-methyl-2-(2H-1,2,3-triazol-2-yl)phenyl]methanone (MK-4305) for the treatment of insomnia” (J Med Chem, 2010)
